From ChEMBL document CHEMBL4725282, “Discovery of a Conformationally Constrained Oxazolidinone with Improved Safety and Efficacy Profiles for the Treatment of Multidrug-Resistant Tuberculosis” (J Med Chem, 2020)

Experiments:
[1] = tested on: Mycobacterium tuberculosis; test: Antitubercular activity against Mycobacterium tuberculosis H37Rv infected in Balb/c mouse assessed as lung bacterial burden by measuring colony forming unit at 100 mg/kg/day, po administered via gavage 5 times per week for 3 weeks starting from 10 days post-infection and measured 24 hrs post last dose (reference value: 7.102 +/- 0.152 log10CFU); type: functional; conditions: time 22 day
Summary of the method: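 Female SPF BALB/c mice, 6 per group, aerosol-infected with M. tuberculosis H37Rv to deposit 50-100 bacilli per lung. Compound suspended in 0.5% CMC, given by oral gavage from day 10 post-infection, 5 times per week for 3 weeks; controls got 0.5% CMC. Lungs harvested the day after the last dose, homogenised, diluted in HBSS, plated on 7H11 agar in duplicate, incubated 3 weeks at 37 °C. Result expressed as mean log10 CFU; t-test versus control.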

[2] = Toxicity in male Sprague-Dawley rat assessed as change in platelet count at 50 mg/kg/day, po administered for 4 weeks followed by 2 week recovery period (Rvb =1077 +/- 117 10^9/L); type: organism-based; conditions: in vivo, 672 h
[3] = Toxicity in female Sprague-Dawley rat assessed as change in lymphocyte level at 50 mg/kg/day, po administered for 4 weeks followed by 2 week recovery period (Rvb =76.9 +/- 4.6 %); type: organism-based; conditions: in vivo, 672 h
[4] = Toxicity in male Sprague-Dawley rat assessed as change in mean corpuscular hemoglobin at 50 mg/kg/day, po administered for 4 weeks followed by 2 week recovery period (Rvb =18.3 +/- 0.4 pg); type: organism-based; conditions: in vivo, 672 h
[5] = Toxicity in male Sprague-Dawley rat assessed as histopathological changes in bone marrow at 450 mg/kg/day, po administered for 4 weeks followed by 2 week recovery period; type: organism-based; conditions: in vivo, 672 h
[6] = Toxicity in female Sprague-Dawley rat assessed as histopathological changes at 50 to 450 mg/kg/day, po administered for 4 weeks followed by 2 week recovery period; type: organism-based; conditions: in vivo, 672 h, dose 50-450 mg/kg/day
Summary of the method: (§1)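 SD rats, 6-7 weeks old (96 in total), split into vehicle, 50, 150 and 450 mg/kg/day groups of 12 females and 12 males each, given oral doses once daily for 4 weeks, then 2 weeks of recovery. Mortality, body weight, food intake, eyes, urine and neuropsychic signs were observed. Organ and bone marrow histopathology was done on 8 rats per sex per group after the last dose and on the remaining 4 per sex after 14 days of recovery.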

[7] = Half life in human hepatocytes at 2 uM by LC-MS/MS analysis; type: ADME, cell-based, Hepatocyte
Summary of the method: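 Hepatocytes (male CD-1 mouse, male SD rat, male beagle dog, male cynomolgus monkey, pooled human), final 1 μM compound and 1 million cells/mL, made by mixing 2 μM compound with 2 million cells/mL. Incubated at 37 °C in a CO2 incubator; sampled at 0, 15, 30, 60, 90 and 120 min. Quenched with methanol/ACN containing 0.1% formic acid. Parent remaining measured by LC-MS/MS.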

[8] = Genotoxicity in CHO-WBL cells assessed as chromosome aberration at 20 to 150 ug/ml incubated for 3 hrs followed by compound washout and measured after 17 hrs in presence of S9 fraction by Giemsa staining based; type: toxicity, subcellular, Cricetulus griseus; conditions: chinese hamster, s9, 3 h, dose 20-150 µg/ml
Summary of the method: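 CHO-WBL cells in McCoy's 5A with 10% FBS, seeded 20-24 h before treatment. Compound in DMSO, with or without serum-free S-9 mix. Treatment either 3 h, then HBSS wash and 17 h further culture, or 20 h; harvest at 20 h from treatment start. Colcemid 0.1 μg/mL for the final 2 h, hypotonic KCl, methanol:acetic acid fixation, Giemsa stain. 300 metaphases per concentration (150 per duplicate flask) scored.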

[9] = Toxicity in female Sprague-Dawley rat assessed as body weight loss at 50 to 450 mg/kg/day, po administered for 4 weeks followed by 2 week recovery period measured at 1 week interval; type: organism-based; conditions: in vivo, 672 h, dose 50-450 mg/kg/day
Summary of the method: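 SD rats, 6-7 weeks, 12 male and 12 female per group. Oral dosing once daily at 50, 150 or 450 mg/kg/day or vehicle for 4 weeks, then 2-week recovery. 8 per sex dissected after last dose, remaining 4 per sex after 14-day recovery. Body weight, urine, food intake and clinical signs monitored.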

[10] = Toxicity in male Sprague-Dawley rat assessed as changes in neuropsychic symptoms at 50 to 450 mg/kg/day, po administered for 4 weeks followed by 2 week recovery period measured during last 24 hrs of recovery period; type: organism-based; conditions: in vivo, 672 h, dose 50-450 mg/kg/day
Summary of the method: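 SD rats aged 6-7 weeks, 12 male and 12 female per group, in four groups: vehicle control, 50, 150 and 450 mg/kg/day. Dosing was oral, once daily, for 4 weeks, then a 2-week recovery period. Clinical symptoms were observed starting before administration. 8 per sex were dissected after the last dose and the remaining 4 per sex after 14 days of recovery.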

[11] = Toxicity in female Sprague-Dawley rat assessed as changes in neuropsychic symptoms at 50 to 450 mg/kg/day, po administered for 4 weeks measured during last 24 hrs of treatment period; type: organism-based; conditions: in vivo, 672 h, dose 50-450 mg/kg/day; summary of the method: as §1
[12] = Toxicity in female Sprague-Dawley rat assessed as change in mean corpuscular hemoglobin at 50 mg/kg/day, po administered for 4 weeks followed by 2 week recovery period (Rvb =18.5 +/- 0.6 pg); type: organism-based; conditions: in vivo, 672 h
[13] = Toxicity in male Sprague-Dawley rat assessed as histopathological changes in bone marrow at 450 mg/kg/day, po administered for 4 weeks measured post last dose; type: organism-based; conditions: in vivo, 672 h
[14] = Toxicity in male Sprague-Dawley rat assessed as body weight loss at 50 to 450 mg/kg/day, po administered for 4 weeks measured at 1 week interval; type: organism-based; conditions: in vivo, 672 h, dose 50-450 mg/kg/day; summary of the method: as §1
[15] = Toxicity in female Sprague-Dawley rat assessed as change in platelet count at 450 mg/kg/day, po administered for 4 weeks followed by 2 week recovery period (Rvb =1051 +/- 122 10^9/L); type: organism-based; conditions: in vivo, 672 h
[16] = Toxicity in male Sprague-Dawley rat assessed as ophthalmic changes at 50 to 450 mg/kg/day, po administered for 4 weeks measured post last dose; type: organism-based; conditions: in vivo, 672 h, dose 50-450 mg/kg/day
[17] = Toxicity in male Sprague-Dawley rat assessed as change in red blood cell count at 450 mg/kg/day, po administered for 4 weeks followed by 2 week recovery period (Rvb =7.86 +/- 0.32 10^12/L); type: organism-based; conditions: in vivo, 672 h
[18] = Stability in human liver microsome at 1 uM measured after 30 mins in absence of NADPH by LC-MS/MS analysis; type: ADME; conditions: liver microsomes, read-out: Stabilty
Summary of the method: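 Liver microsomes (male CD-1 mouse or pooled human), 1 mg/mL protein, compound 1 µM, 37°C with shaking. Started with 1 mM NADPH or run without cofactor. Quenched with ice-cold ACN/MeOH containing internal standard. Parent quantified by LC-MS/MS; 30 min concentration normalised to time zero.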

[19] = Toxicity in male Sprague-Dawley rat assessed as mortality at 50 to 450 mg/kg/day, po administered for 4 weeks; type: organism-based; conditions: in vivo, 672 h, dose 50-450 mg/kg/day
[20] = Toxicity in female Sprague-Dawley rat assessed as effect on food consumption at 50 to 450 mg/kg/day, po administered for 4 weeks measured at 1 week interval; type: organism-based; conditions: in vivo, 672 h, dose 50-450 mg/kg/day; summary of the method: as §1
[21] = Toxicity in male Sprague-Dawley rat assessed as effect on food consumption at 50 to 450 mg/kg/day, po administered for 4 weeks measured at 1 week interval; type: organism-based; conditions: in vivo, 672 h, dose 50-450 mg/kg/day
[22] = Toxicity in male Sprague-Dawley rat assessed as change in red blood cell count at 50 mg/kg/day, po administered for 4 weeks followed by 2 week recovery period (Rvb =7.86 +/- 0.32 10^12/L); type: organism-based; conditions: in vivo, 672 h

With `CC(=O)NC[C@@H]1OC(=O)N2c3cc(F)c(N4CCSCC4)cc3OC[C@@H]12` the Activity [1] was 1.954 log10CFU, the Activity [2] was 955 10^9/L and the Activity [3] was 80.7%. The Activity [4] was 18.7 pg, the Activity [5] was “Non-Toxic” and the Activity [6] was “Non-Toxic”. For the same molecule, the half-life at 2 µM [7] was over 8.33 h, the Activity [8] was “Non-Toxic” and the Activity [9] was “Non-Toxic”. The Activity [10] was “Non-Toxic”, the Activity [11] was “Non-Toxic” and the Activity [12] was 18.5 pg. The Activity [13] was “Non-Toxic”, the Activity [14] was “Non-Toxic” and the Activity [15] was 735 10^9/L. For the same molecule, the Activity [16] was “Non-Toxic”, the Activity [17] was 7.46 10^12/L and the remaining at 0.5 h, 1 µM [18] was 81.5%. For the same molecule, the Activity [19] was “Non-Toxic”, the Activity [20] was “Non-Toxic” and the Activity [21] was “Non-Toxic”. The Activity [22] was 7.29 10^12/L.
